Measurements: ChEMBL document CHEMBL4402582, “Garcinoic Acid Is a Natural and Selective Agonist of Pregnane X Receptor” (J Med Chem, 2020)
Activity calls are given as the source filed them. No cut-off for these calls is given here.

Assays:
[1] = biological target: T1, Nuclear receptor subfamily 1 group I member 2 (Homo sapiens, UniProt O75469); test: Agonist activity at His-tagged PXR-LBD/SRC-1p (unknown origin) expressed in Escherichia coli BL21(DE3) by coactivator recruitment based Alpha-screen assay; settings: read-out: EC50
T1 sequence (O75469 whole entry): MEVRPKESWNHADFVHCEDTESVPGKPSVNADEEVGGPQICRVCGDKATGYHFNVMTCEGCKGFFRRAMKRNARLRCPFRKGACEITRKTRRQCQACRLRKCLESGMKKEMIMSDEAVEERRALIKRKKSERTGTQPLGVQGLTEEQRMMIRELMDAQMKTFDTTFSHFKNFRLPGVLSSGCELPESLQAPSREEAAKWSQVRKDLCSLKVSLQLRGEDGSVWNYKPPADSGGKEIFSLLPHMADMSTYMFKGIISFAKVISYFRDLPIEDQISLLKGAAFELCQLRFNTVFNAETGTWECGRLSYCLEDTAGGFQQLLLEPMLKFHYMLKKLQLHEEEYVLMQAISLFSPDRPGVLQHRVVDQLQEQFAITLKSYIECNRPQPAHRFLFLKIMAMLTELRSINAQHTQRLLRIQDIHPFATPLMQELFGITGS

Mus musculus [2] = test: Induction of PXR protein expression in C57BL/6 mouse hepatic parenchyma assessed as induction of localization of PXR protein at hepatocytes around centro-lobular veins at 25 mg dosed as oral gavage as single bolus and measured after 24 hrs by IHC analysis relative to control; type: functional, organism-based
Method in brief: (§1)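 Male C57BL/6 mice, 6–7 weeks old, three per group. Single oral gavage bolus (5–25 mg) in olive oil; vehicle controls; killed at 24 h. Liver and gut formalin-fixed, paraffin-embedded; 4 μm sections stained with H&E. PXR IHC with polyclonal antibody at 1:200 on an automated stainer with polymer detection.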

Mus musculus [3] = test: Induction of PXR-dependent CYP3A11 protein expression in C57BL/6 mouse liver at 5 to 25 mg dosed as oral gavage as single bolus and measured after 24 hrs relative to control; type: functional, organism-based
Method in brief: (§2)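 Male C57BL/6 mice, 6–7 weeks old, three per group. Single oral gavage bolus of 5, 10 or 25 mg in olive oil vehicle; vehicle-only controls. Killed at 24 h. Tissue PXR mRNA measured; PXR, CYP3A11 and MDR1 protein measured by immunoblot.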

[4] = biological target: T1, Nuclear receptor subfamily 1 group I member 2; test: Agonist activity at PXR in human HepaRG cells assessed as increase in CYP3A4 protein expression at 1 to 25 uM incubated for 24 hrs by immunoblot analysis; type: cell-based
HepG2 = test: Effect on alpha-tocopherol level in human HepG2 cells at 25 uM; type: functional, cell-based
[5] = biological target: T1, Nuclear receptor subfamily 1 group I member 2; test: Agonist activity at PXR in human HT29 cells assessed as increase in PXR protein expression at 1 to 25 uM incubated for 24 hrs by immunoblot analysis; type: cell-based
Mus musculus [6] = test: Induction of PXR protein expression in C57BL/6 mouse liver at 5 to 25 mg dosed as oral gavage as single bolus and measured after 24 hrs relative to control; type: functional, organism-based; method in brief: as §2
[7] = biological target: T1, Nuclear receptor subfamily 1 group I member 2; test: Agonist activity at PXR in human HepaRG cells assessed as reversion of PXR antagonist sulforaphane-induced suppression of PXR expression at 10 uM incubated for 24 hrs by immunoblot analysis; type: cell-based
Mus musculus [8] = test: Induction of PXR protein expression in C57BL/6 mouse intestine assessed as induction of localization of PXR protein at villous epithelium at 5 to 25 mg dosed as oral gavage as single bolus and measured after 24 hrs by IHC analysis relative to control; type: functional, organism-based; method in brief: as §1
[9] = biological target: T1, Nuclear receptor subfamily 1 group I member 2; test: Agonist activity at PXR in human HepG2 cells assessed as stimulation of CYP450-mediated alpha-tocopherol metabolites production at 25 uM; type: cell-based; settings: hepg2, 25 µM
[10] = biological target: T1, Nuclear receptor subfamily 1 group I member 2; test: Agonist activity at PXR in human HepaRG cells assessed as reversion of PXR antagonist sulforaphane-induced suppression of CYP3A4 expression at 10 uM incubated for 24 hrs by immunoblot analysis; type: cell-based
[11] = biological target: T2, PXR (Nuclear receptor subfamily 1 group I member 2) (Homo sapiens, UniProt O75469); test: Agonist activity at His-tagged PXR-LBD/SRC-1p (unknown origin) expressed in Escherichia coli BL21(DE3) by coactivator recruitment based Alpha-screen assay relative to T0901317; settings: read-out: Efficacy
T2 sequence (O75469 whole entry): T1 sequence (O75469 whole entry)

[12] = biological target: T1, Nuclear receptor subfamily 1 group I member 2; test: Agonist activity at PXR in human HT29-MTX cells assessed as increase in PXR protein expression at 1 to 25 uM incubated for 24 hrs by immunoblot analysis; type: cell-based
[13] = Toxicity in C57BL/6 mouse assessed as effect on gross appearance at <=25 mg dosed as oral gavage as single bolus and measured after 24 hrs relative to control; type: organism-based; settings: in vivo
Method in brief: (§3)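 Male C57BL/6 mice, 6–7 weeks old, three per group. Single oral gavage bolus of 5, 10, 25, 50 or 100 mg in olive oil vehicle. Observed at 24 h for mortality, gross appearance and behavior, then post-mortem examination of liver and main organs.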

Mus musculus [14] = test: Induction of PXR-dependent CYP3A11 protein expression in C57BL/6 mouse intestine at 5 to 25 mg dosed as oral gavage as single bolus and measured after 24 hrs relative to control; type: functional, organism-based; method in brief: as §2
[15] = biological target: T1, Nuclear receptor subfamily 1 group I member 2; test: Agonist activity at PXR in human HepaRG cells assessed as reversion of PXR binding at 10 uM incubated for 24 hrs by immunoblot analysis; type: cell-based
Mus musculus [16] = test: Induction of PXR mRNA expression in C57BL/6 mouse liver at 5 to 25 mg dosed as oral gavage as single bolus and measured after 24 hrs relative to control; type: functional, organism-based; method in brief: as §2
[17] = Toxicity in C57BL/6 mouse assessed as effect on animal behavior at <=25 mg dosed as oral gavage as single bolus and measured after 24 hrs relative to control; type: organism-based; settings: in vivo; method in brief: as §3
[18] = Toxicity in C57BL/6 mouse assessed as induction of organ damage at <=25 mg dosed as oral gavage as single bolus and measured after 24 hrs relative to control; type: organism-based; settings: in vivo; method in brief: as §3
[19] = biological target: T1, Nuclear receptor subfamily 1 group I member 2; test: Agonist activity at PXR in human HepG2 cells assessed as increase in MDR1 mRNA expression at 1 to 50 uM incubated for 24 hrs; type: cell-based; settings: hepg2, 24 h
Method in brief: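 HepG2 cells exposed to 1–50 μM. MDR1 mRNA measured after RNA extraction and cDNA synthesis.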

Mus musculus [20] = test: Induction of PXR mRNA expression in C57BL/6 mouse intestine at 5 to 25 mg dosed as oral gavage as single bolus and measured after 24 hrs relative to control; type: functional, organism-based; method in brief: as §2
Mus musculus [21] = test: Induction of PXR protein expression in C57BL/6 mouse hepatic parenchyma assessed as induction of localization of PXR protein at hepatocytes around lobular midzonal area at 25 mg dosed as oral gavage as single bolus and measured after 24 hrs by IHC analysis relative to control; type: functional, organism-based; method in brief: as §1
[22] = Toxicity in C57BL/6 mouse assessed as mortality at 100 mg dosed as oral gavage as single bolus and measured after 24 hrs relative to control; type: organism-based; settings: in vivo, read-out: Activity
Method in brief: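 Male C57BL/6 wild-type mice aged 6–7 weeks, 3 per group. Single bolus by oral gavage in an olive-oil vehicle, with vehicle-only controls and dose groups of 5, 10, 25, 50 and 100 mg. Animals were checked 24 h after dosing by gross appearance and behaviour, then killed, and liver and main organs were examined post-mortem.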

For `C/C(=C\CC/C(C)=C/CC[C@]1(C)CCc2cc(O)cc(C)c2O1)CC/C=C(\C)C(=O)O`, the EC50 [1] was 1.3 µM, the Activity (Mus musculus [2]) was “Active” and the Activity (Mus musculus [3]) was “Active”. For the same compound, the Activity [4] was “Active”, the Activity (HepG2) was “inactive” and the Activity [5] was “Active”. For the same compound, the Activity (Mus musculus [6]) was “Dose-dependent effect”, the Activity [7] was “Active” and the Activity (Mus musculus [8]) was “Active”. For the same compound, the Activity [9] was “Active”, the Activity [10] was “Active” and the Emax [11] was 103%. For the same compound, the Activity [12] was “Active”, the Activity [13] was “Non-Toxic” and the Activity (Mus musculus [14]) was “Active”. For the same compound, the Activity [15] was “Active”, the Activity (Mus musculus [16]) was “Dose-dependent effect” and the Activity [17] was “Non-Toxic”. The Activity [18] was “Non-Toxic”, the Activity [19] was “Dose-dependent effect” and the Activity (Mus musculus [20]) was “Dose-dependent effect”. The Activity (Mus musculus [21]) was “Active” and the mortality at 24 h [22] was 100%.
